Measured values reported in ChEMBL document CHEMBL3763019, “Discovery of benzenesulfonamide derivatives as potent PI3K/mTOR dual inhibitors with in vivo efficacies against hepatocellular carcinoma” (Bioorg Med Chem, 2016).

Columns and labels:
[1] = Antiproliferative activity against human COLO205 cells incubated for 48 hrs by sulforhodamine B assay; format: functional; details: COLO 205, 48 h
Procedure, shortened: (§1)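 Run externally by the US National Cancer Institute as part of its 60 human cancer cell line cytotoxicity screen (NCI-60).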

[2] = Antiproliferative activity against human RXF393 cells incubated for 48 hrs by sulforhodamine B assay; format: functional; details: RXF 393, 48 h; procedure, shortened: as §1
KM12 = experiment: Antiproliferative activity against human KM12 cells incubated for 48 hrs by sulforhodamine B assay; format: functional; details: KM12, 48 h; procedure, shortened: as §1
[3] = molecular target: Serine/threonine-protein kinase mTOR (Homo sapiens, UniProt P42345); experiment: Inhibition of mTOR kinase (unknown origin) assessed as suppression of ULight-4E-BP1 substrate phosphorylation incubated for 1 hr by lance ultra assay
Mus musculus [4] = experiment: Toxicity in BALB/C nude mouse xenografted with human Bel7404 cells assessed as reduction in body weight at 30 mg/kg, po qd for 14 consecutive days; format: organism-based; details: in vivo
Procedure, shortened: (§2)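 Male BALB/C nude mice were implanted with BEL-7404 cells. When tumors reached 100–300 mm³ (after 12 days), mice were randomized to 6 per treatment group and 8 controls. The drug, suspended in 5% polysorbate 80 in water, was given orally once daily for 14 days from day 13. Body weight and mortality were tracked during dosing, and mice were sacrificed on day 29.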

MDA-MB-231 = experiment: Cytotoxicity against human MDA-MB-231 cells after 72 hrs by MTT assay; format: functional, cell-based; details: MDA-MB-231, 72 h
Procedure, shortened: (§3)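 Log-phase cells at 40,000–50,000 cells/mL in DMEM with 10% FBS and antibiotics were seeded and cultured overnight at 37 °C, 5% CO₂. Compounds were diluted in DMSO/PBS from 10^-4 to 10^-9 M and applied for 72 h. MTT (5 mg/mL stock) was then added for 4 h and absorbance read at 570 nm. IC50 came from nonlinear regression on triplicate wells, averaged.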

A549 [5] = experiment: Cytotoxicity against human A549 cells after 72 hrs by MTT assay; format: functional, cell-based; details: A549, 72 h; procedure, shortened: as §3
NCI-H522 = experiment: Antiproliferative activity against human NCI-H522 cells incubated for 48 hrs by sulforhodamine B assay; format: functional; details: NCI-H522, 48 h; procedure, shortened: as §1
HT-29 = experiment: Antiproliferative activity against human HT-29 cells incubated for 48 hrs by sulforhodamine B assay; format: functional; details: HT-29, 48 h; procedure, shortened: as §1
[6] = Antiproliferative activity against human OVCAR8 cells incubated for 48 hrs by sulforhodamine B assay; format: functional; details: OVCAR-8, 48 h; procedure, shortened: as §1
SN12C = experiment: Antiproliferative activity against human SN12C cells incubated for 48 hrs by sulforhodamine B assay; format: functional; procedure, shortened: as §1
[7] = Antiproliferative activity against human LOXIMVI cells incubated for 48 hrs by sulforhodamine B assay; format: functional; details: LOX IMVI; procedure, shortened: as §1
[8] = Antiproliferative activity against human IGROV1 cells incubated for 48 hrs by sulforhodamine B assay; format: functional; details: IGROV-1, 48 h
[9] = Cytotoxicity against human HCT116 cells after 72 hrs by MTT assay; format: functional, cell-based; details: HCT-116, 72 h; procedure, shortened: as §3
[10] = molecular target: T1, Phosphatidylinositol 4,5-bisphosphate 3-kinase catalytic subunit beta isoform (Homo sapiens, UniProt P42338); experiment: Inhibition of PI3K-beta (unknown origin) after 40 mins by ADP-Glo luminescent kinase assay
Procedure, shortened: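 ADP-Glo reagent stopped the reaction (40 min), then detection reagent was added (60 min) and luminescence read. Percent inhibition was derived from RLU.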
Target sequence in this assay (P42338 whole entry, canonical isoform): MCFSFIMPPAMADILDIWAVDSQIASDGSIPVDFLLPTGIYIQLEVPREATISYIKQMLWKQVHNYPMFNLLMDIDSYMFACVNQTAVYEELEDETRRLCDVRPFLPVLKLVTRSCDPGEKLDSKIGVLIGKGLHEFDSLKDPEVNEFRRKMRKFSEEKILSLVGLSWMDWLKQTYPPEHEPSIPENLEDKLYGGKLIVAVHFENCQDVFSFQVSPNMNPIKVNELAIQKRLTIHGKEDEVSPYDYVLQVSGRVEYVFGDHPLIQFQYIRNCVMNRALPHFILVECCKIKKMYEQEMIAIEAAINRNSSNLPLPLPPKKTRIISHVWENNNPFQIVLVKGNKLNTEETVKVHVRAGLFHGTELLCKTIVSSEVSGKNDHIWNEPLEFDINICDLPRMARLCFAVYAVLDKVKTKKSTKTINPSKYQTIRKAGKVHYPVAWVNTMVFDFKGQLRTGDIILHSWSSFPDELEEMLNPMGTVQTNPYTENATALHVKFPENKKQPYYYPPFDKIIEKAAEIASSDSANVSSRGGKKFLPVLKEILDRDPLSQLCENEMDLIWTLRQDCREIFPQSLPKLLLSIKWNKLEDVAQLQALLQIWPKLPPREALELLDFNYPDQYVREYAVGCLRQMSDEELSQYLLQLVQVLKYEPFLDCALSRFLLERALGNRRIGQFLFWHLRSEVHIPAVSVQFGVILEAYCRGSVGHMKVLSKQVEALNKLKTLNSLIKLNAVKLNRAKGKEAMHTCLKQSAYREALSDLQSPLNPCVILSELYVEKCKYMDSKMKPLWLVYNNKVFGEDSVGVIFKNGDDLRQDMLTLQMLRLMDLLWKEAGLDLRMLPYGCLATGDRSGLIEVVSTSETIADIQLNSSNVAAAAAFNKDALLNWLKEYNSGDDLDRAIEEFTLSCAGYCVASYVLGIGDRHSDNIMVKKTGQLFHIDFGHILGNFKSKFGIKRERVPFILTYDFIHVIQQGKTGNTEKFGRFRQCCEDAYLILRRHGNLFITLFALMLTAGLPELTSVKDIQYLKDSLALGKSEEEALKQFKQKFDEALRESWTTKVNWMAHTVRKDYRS

[11] = Antiproliferative activity against human BT549 cells incubated for 48 hrs by sulforhodamine B assay; format: functional; details: BT-549, 48 h; procedure, shortened: as §1
[12] = Antiproliferative activity against human RPMI8226 cells incubated for 48 hrs by sulforhodamine B assay; format: functional; details: RPMI-8226, 48 h
[13] = Antiproliferative activity against human TK10 cells incubated for 48 hrs by sulforhodamine B assay; format: functional; details: TK-10, 48 h
[14] = Antiproliferative activity against human HCC2998 cells incubated for 48 hrs by sulforhodamine B assay; format: functional; details: HCC 2998, 48 h; procedure, shortened: as §1
[15] = Antiproliferative activity against human NCI60 incubated for 48 hrs by sulforhodamine B assay; format: functional; details: NCI60, 48 h; procedure, shortened: as §1
[16] = molecular target: T1, Phosphatidylinositol 4,5-bisphosphate 3-kinase catalytic subunit beta isoform; experiment: Inhibition of PI3K-beta (unknown origin) at 10 nM after 40 mins by ADP-Glo luminescent kinase assay
Procedure, shortened: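 Final enzyme was PI3Kβ 4.8 nM and PI3Kγ 7.6 nM. ADP-Glo reagent stopped the reaction (40 min), then detection reagent was added (60 min) and luminescence read. Percent inhibition was derived from RLU.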
Target sequence in this assay (P42338 whole entry, looked up, canonical isoform): as the sequence (P42338 whole entry, canonical isoform) above

U-251 = experiment: Antiproliferative activity against human U251 cells incubated for 48 hrs by sulforhodamine B assay; format: functional; details: U-251, 48 h
786-0 = experiment: Antiproliferative activity against human 786-0 cells incubated for 48 hrs by sulforhodamine B assay; format: functional; details: 786-0, 48 h; procedure, shortened: as §1
CCRF-CEM = experiment: Antiproliferative activity against human CCRF-CEM cells incubated for 48 hrs by sulforhodamine B assay; format: functional; procedure, shortened: as §1
Mus musculus [17] = experiment: Toxicity in BALB/C nude mouse xenografted with human Bel7404 cells assessed as mortality at 30 mg/kg, po qd for 14 consecutive days; format: organism-based; details: in vivo; procedure, shortened: as §2
[18] = Antiproliferative activity against human UACC257 cells incubated for 48 hrs by sulforhodamine B assay; format: functional; details: UACC-257, 48 h
[19] = molecular target: Phosphatidylinositol 4,5-bisphosphate 3-kinase catalytic subunit delta isoform (Homo sapiens, UniProt O00329); experiment: Inhibition of PI3K-delta (unknown origin) using PIP2 as substrate incubated for 1 hr by Kinase-Glo luminescent kinase assay
Sequence of Phosphatidylinositol 4,5-bisphosphate 3-kinase catalytic subunit delta isoform (O00329 whole entry, canonical isoform): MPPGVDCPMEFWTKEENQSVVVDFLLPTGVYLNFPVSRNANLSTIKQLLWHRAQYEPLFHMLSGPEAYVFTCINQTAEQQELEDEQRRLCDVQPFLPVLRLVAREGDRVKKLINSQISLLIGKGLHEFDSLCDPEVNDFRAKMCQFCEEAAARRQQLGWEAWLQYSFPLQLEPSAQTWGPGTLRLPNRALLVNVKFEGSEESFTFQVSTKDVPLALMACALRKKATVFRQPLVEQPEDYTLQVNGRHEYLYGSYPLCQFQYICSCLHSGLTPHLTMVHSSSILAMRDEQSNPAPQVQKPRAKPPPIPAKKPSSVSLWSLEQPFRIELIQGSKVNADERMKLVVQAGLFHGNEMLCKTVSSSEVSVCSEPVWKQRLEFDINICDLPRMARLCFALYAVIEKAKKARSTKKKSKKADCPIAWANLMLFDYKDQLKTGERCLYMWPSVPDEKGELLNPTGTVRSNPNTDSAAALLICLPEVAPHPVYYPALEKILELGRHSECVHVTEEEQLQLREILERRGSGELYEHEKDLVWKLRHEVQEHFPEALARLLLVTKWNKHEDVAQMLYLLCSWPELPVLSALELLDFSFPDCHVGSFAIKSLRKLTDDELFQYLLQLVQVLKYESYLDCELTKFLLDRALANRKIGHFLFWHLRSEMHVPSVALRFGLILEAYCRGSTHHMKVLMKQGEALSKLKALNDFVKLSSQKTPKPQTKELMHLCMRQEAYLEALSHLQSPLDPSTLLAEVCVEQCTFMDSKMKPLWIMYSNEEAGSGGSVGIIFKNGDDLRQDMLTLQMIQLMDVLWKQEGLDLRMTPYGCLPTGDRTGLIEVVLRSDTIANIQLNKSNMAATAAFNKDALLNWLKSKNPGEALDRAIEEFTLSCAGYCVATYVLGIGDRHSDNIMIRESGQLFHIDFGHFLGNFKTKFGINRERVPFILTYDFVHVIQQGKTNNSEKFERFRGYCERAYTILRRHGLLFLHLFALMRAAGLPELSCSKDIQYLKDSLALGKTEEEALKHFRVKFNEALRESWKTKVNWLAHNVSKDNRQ

A549 [20] = experiment: Inhibition of insulin-stimulated PI3K in human A549 cells assessed as suppression of AKT phosphorylation at Ser473 after 30 mins by Western blot analysis; format: cell-based
Procedure, shortened: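 A549 cells were insulin-stimulated for 2 h, then exposed to four compound concentrations for 30 min. Lysis was in ice-cold RIPA buffer, protein was quantified by BCA, and lysates were run on 10% SDS-PAGE and transferred to nitrocellulose. Detection was by infrared imaging, with β-actin as loading control.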

[21] = Antiproliferative activity against human MOLT4 cells incubated for 48 hrs by sulforhodamine B assay; format: functional; details: MOLT-4, 48 h; procedure, shortened: as §1
[22] = read-out: pLC50 (the source's name) (converted)

SMILES: COc1ncc(-c2ccc3nccc(C#CCN4CCN(S(C)(=O)=O)CC4)c3c2)cc1NS(=O)(=O)c1ccc(F)cc1F
- GI50 [1]: 42.7 nM
- CC50 [1, 22]: 7240 nM
- TGI ([1]; read-out: pTGI (converted)): 1120 nM
- GI50 [2]: 51.3 nM
- CC50 [2, 22]: 11700 nM
- TGI ([2]; read-out: pTGI (converted)): 427 nM
- GI50 (KM12): 275 nM
- CC50 (KM12; [22]): 4790 nM
- TGI (KM12; read-out: pTGI (converted)): 1480 nM
- IC50 [3]: 5.4 nM
- Activity (Mus musculus [4]): Non-toxic
- IC50 (MDA-MB-231): 1440 nM
- IC50 (A549 [5]): 1780 nM
- GI50 (NCI-H522): 178 nM
- CC50 (NCI-H522; [22]): 5890 nM
- TGI (NCI-H522; read-out: pTGI (converted)): 1740 nM
- GI50 (HT-29): 20.4 nM
- CC50 (HT-29; [22]): 35500 nM
- TGI (HT-29; read-out: pTGI (converted)): 1510 nM
- GI50 [6]: 251 nM
- CC50 [6, 22]: 67600 nM
- TGI ([6]; read-out: pTGI (converted)): 10700 nM
- GI50 (SN12C): 102 nM
- CC50 (SN12C; [22]): > 100000 nM
- TGI (SN12C; read-out: pTGI (converted)): 12300 nM
- GI50 [7]: 81.3 nM
- CC50 [7, 22]: 5620 nM
- TGI ([7]; read-out: pTGI (converted)): 1350 nM
- GI50 [8]: < 10 nM
- CC50 [8, 22]: > 100000 nM
- IC50 [9]: 930 nM
- IC50 [10]: 9.4 nM
- GI50 [11]: 41.7 nM
- CC50 [11, 22]: 4570 nM
- TGI ([11]; read-out: pTGI (converted)): 813 nM
- GI50 [12]: 263 nM
- TGI ([12]; read-out: pTGI (converted)): 1450 nM
- GI50 [13]: 11.8 nM
- CC50 [13, 22]: 38900 nM
- GI50 [14]: 61.7 nM
- CC50 [14, 22]: 3980 nM
- TGI ([14]; read-out: pTGI (converted)): 1120 nM
- GI50 [15]: 65 nM
- inhibition [16]: 69%
- GI50 (U-251): 178 nM
- CC50 (U-251; [22]): 4680 nM
- TGI (U-251; read-out: pTGI (converted)): 1510 nM
- GI50 (786-0): 44.7 nM
- CC50 (786-0; [22]): 49000 nM
- TGI (786-0; read-out: pTGI (converted)): 1450 nM
- GI50 (CCRF-CEM): 148 nM
- CC50 (CCRF-CEM; [22]): > 100000 nM
- TGI (CCRF-CEM; read-out: pTGI (converted)): 2570 nM
- Activity (Mus musculus [17]): Non-toxic
- GI50 [18]: 38.9 nM
- CC50 [18, 22]: 15500 nM
- TGI ([18]; read-out: pTGI (converted)): 603 nM
- IC50 [19]: 14 nM
- inhibition (A549 [20]): Dose-dependent effect
- GI50 [21]: 38 nM
- CC50 [21, 22]: > 100000 nM
- TGI ([21]; read-out: pTGI (converted)): 1150 nM
